Assay [1] is described as follows: Her2 expression decrease, cell viability multiplex – SKBR3 breast tumor cells, AlphaScreen, ATP viability, primary screen (AID 461;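 active means Her2 level under about 52% in both replicate screens, with viability over 70% of control, limit read from the data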;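 on Her2 level: lower value means less Her2 protein in the cells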;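 on viability: percent of carrier control wells set as 100% viability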). Conditions: SKBR3 Her2 protein level, 18-24 h, measured here: SKBR3 viability, ATP luminescence, at 10 µM. On the technique in general: Bead proximity is the source of the signal in Alpha formats.
For assay [2], the target named is Receptor tyrosine-protein kinase erbB-2 (Homo sapiens) (UniProt P04626). The description is as above. Conditions: 18-24 h, at 10 µM, stronger effect = lower value.
Chain of Receptor tyrosine-protein kinase erbB-2 (Homo sapiens) (P04626 whole entry, looked up): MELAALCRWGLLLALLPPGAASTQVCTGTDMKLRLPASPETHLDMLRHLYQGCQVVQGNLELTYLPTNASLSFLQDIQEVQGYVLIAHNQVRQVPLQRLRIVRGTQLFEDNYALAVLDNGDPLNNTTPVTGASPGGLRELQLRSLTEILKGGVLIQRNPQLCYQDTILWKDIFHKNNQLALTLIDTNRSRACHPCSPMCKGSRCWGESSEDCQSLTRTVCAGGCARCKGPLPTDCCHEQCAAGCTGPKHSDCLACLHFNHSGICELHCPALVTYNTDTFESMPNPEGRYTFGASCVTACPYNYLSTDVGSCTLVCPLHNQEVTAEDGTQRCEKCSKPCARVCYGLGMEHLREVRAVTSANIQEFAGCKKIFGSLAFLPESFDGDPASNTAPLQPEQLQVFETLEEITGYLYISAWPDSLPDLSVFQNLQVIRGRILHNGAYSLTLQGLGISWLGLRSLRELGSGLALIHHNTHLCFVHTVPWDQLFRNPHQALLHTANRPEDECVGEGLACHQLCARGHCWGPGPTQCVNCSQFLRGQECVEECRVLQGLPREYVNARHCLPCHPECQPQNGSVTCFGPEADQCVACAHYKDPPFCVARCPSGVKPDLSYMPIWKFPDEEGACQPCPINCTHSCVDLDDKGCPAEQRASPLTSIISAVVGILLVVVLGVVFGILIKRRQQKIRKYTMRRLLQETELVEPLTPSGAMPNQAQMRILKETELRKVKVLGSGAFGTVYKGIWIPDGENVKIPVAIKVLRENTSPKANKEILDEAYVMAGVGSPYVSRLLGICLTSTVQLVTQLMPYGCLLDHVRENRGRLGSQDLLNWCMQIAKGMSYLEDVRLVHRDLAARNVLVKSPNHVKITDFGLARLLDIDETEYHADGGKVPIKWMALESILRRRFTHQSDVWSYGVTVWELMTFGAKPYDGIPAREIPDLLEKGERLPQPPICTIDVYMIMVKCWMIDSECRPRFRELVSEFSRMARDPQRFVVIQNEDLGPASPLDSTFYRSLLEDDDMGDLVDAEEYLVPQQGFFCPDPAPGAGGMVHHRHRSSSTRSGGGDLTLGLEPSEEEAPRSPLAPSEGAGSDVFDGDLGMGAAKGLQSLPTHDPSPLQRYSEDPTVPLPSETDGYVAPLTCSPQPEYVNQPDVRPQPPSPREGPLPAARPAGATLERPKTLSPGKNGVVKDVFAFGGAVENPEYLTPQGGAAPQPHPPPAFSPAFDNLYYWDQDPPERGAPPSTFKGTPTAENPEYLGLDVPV
Assay [3] can be described thus: reduced viability of SK-BR-3 breast cancer cells – cell-based, 24 h, human, pilot screen (AID 572;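 active means viability at or below 10% of carrier control in both of two separate runs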;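 further: compound exposure lasted between 18 and 24 h rather than exactly 24 h; 100% = carrier-treated control wells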). Conditions: SK-BR-3 viability, CellTiter-Glo luminescence, at 10 µM, stronger effect = lower value. (In ATP-based viability assays light output follows the ATP content of the culture.)
A short description of assay [4]: HUVEC growth inhibition – cell-based, human, primary screen (AID 575;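 active means viability at or below 30% in both replicate assays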;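 further: 100% = median of untreated cell wells with 0.1% DMSO on each plate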). Conditions: HUVEC proliferation, CellTiter-Glo luminescence, 72 h; at 10 µM; stronger effect = lower value. The gist of the method:
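Material: primary human umbilical vein endothelial cells / Schedule: 72 h exposure, 37 °C, 5% CO2, 30 min RT equilibration / Signal: ATP-based CellTiter-Glo luminescent read / Read-out basis: percent of median DMSO-control luminescence / Control set: 32 DMSO-only cell-control wells (high), 32 MePR drug-control wells (low) per plate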

Assay [5] is described as follows: H69AR cell proliferation blockers – human, duplicate replicates, primary screen (AID 580).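 Further: 100% = mean luminescence of untreated wells and 0% = no signal.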 Conditions: H69AR lung tumor cells viability, ATP luminescence, 72 h; at 10 µM; stronger effect = lower value.
Assay [6] is described as follows: MRP1 drug-resistance reversers in H69AR cells – cell-based, doxorubicin co-treatment, pilot screen (AID 601;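 active means viability loss from added drug above about 55%, and viability with drug at most 40%, in both replicates, limit read from the data, passing the limit was not always enough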). To be noted: CellTiter-Glo, 72 h, at 10 µM; for differential viability (reversal): stronger effect = higher value.
The nature of assay [7]: yeast transport mutant growth inhibition pilot in 384-well plates, post-Golgi transport modulator project (AID 636; in the data active means inhibition above about 31%). Conditions: absorbance 615 nm, about 18 h, stronger effect = higher value.
Assay [8] can be described thus: growth suppression of yeast trafficking mutant, preliminary HTS, modulators of trafficking downstream of Golgi apparatus project, 1536-format plate, OD 615 nm (AID 637; in the data active means inhibition above about 30%). To be noted: yeast transport mutant growth, absorbance 615 nm, 18 h; stronger effect = higher value.
Where [9] appears, read: H69AR cells + 2 uM doxorubicin, measured here: viability with 2 uM doxorubicin, stronger effect = lower value.
Setting [10] is: H69AR cells, compound alone cytotoxicity.

Here are results for 14 molecules from PubChem BioAssay.

For orientation: viability means a read-out of living cells in per cent, often relative to untreated cells. By inhibition is commonly meant the change of the read-out against control, counted positive when it falls.

The source made the active and inactive calls.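 How the source made its calls, unless noted: active means viability at or under a set limit in both replicates, limit being median viability minus 3 SD (cut at about 48% in these data, passing the limit was not always enough); inconclusive means at or under the limit in just one replicate; inactive means at or above the limit in both replicates.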

In the case of `COC(=O)c1sccc1NC(=O)c1csc(C)c1`, the viability is 87% in assay [1]; 87% (inactive) in assay [3]; 60.8% (inactive) in assay [4]; 69.1% (inactive) in assay [5]; 67.1% in assay [6] (setting [9]); 69.1% in assay [6] (setting [10]). For the same molecule, the Her2 level in assay [2] was 20% (active). Moreover, the differential viability (reversal) in assay [6] (H69AR cells + 2 uM doxorubicin) was 2.06% (inactive). In addition, the inhibition was -3.64% (inactive) in assay [7] and -0.66% (inactive) in assay [8].
`Cc1nc2ccccn2c1/C(O)=C1\C(=O)C(=O)N(CCN2CCOCC2)C1c1cccs1` (stereo not given): the viability in assay [1] is 94.5%; in assay [3] it was 94.5% (inactive); in assay [4], 108% (inactive); in assay [5] it was 98.7% (inactive); in assay [6] (setting [9]) it was 94.6%; in assay [6] (setting [10]), 98.7%. The Her2 level in assay [2] is 90.5% (inactive). In addition, the differential viability (reversal) in assay [6] (H69AR cells + 2 uM doxorubicin) was 4.16% (inactive). The inhibition was -8.78% (inactive) in assay [7] and 0.67% (inactive) in assay [8].
Turning to `C=C(C)CSc1nnc(-c2cccc(S(=O)(=O)N(C)C)c2)n1-c1cc(OC)ccc1OC`, the viability in assay [1] is 75%; in assay [3] it was 75% (inactive); in assay [4] it was 95.4% (inactive); in assay [5] it was 95.9% (inactive); in assay [6] (setting [9]), 90.9%; in assay [6] (setting [10]), 95.9%. Also, the Her2 level in assay [2] is 93.5% (inactive). The differential viability (reversal) in assay [6] (H69AR cells + 2 uM doxorubicin) was 4.91% (inactive). Besides, the values for the inhibition in assay [7] and in assay [8] were -3.55% (inactive) and -2.55% (inactive), respectively.
On to `CC1=C(C(=O)NCc2ccccc2)C(c2ccccc2OCC(N)=O)NC(=O)N1` (stereo not given), for which the viability is 93.5% in assay [1]; 93.5% (inactive) in assay [3]; 89.1% (inactive) in assay [4]; 109% (inactive) in assay [5]; 92.9% in assay [6] (setting [9]); 109% in assay [6] (setting [10]). Moreover, in assay [2], the Her2 level was 77% (inactive). Also, the differential viability (reversal) in assay [6] (H69AR cells + 2 uM doxorubicin) was 15.9% (inactive). Further, the inhibition in assay [7] is -4.13% (inactive); in assay [8], 1.43% (inactive).
`O=c1cnnc(NCc2ccccc2)[nH]1`: the viability in assay [1] was 88.5%; in assay [3] it was 88.5% (inactive); in assay [4], 106% (inactive); in assay [5], 103% (inactive); in assay [6] (setting [9]), 91.5%; in assay [6] (setting [10]), 103%. Moreover, the Her2 level in assay [2] was 108% (inactive). The differential viability (reversal) in assay [6] (H69AR cells + 2 uM doxorubicin) was 11.8% (inactive). Besides, the inhibition in assay [7] was -5.79% (inactive); in assay [8], -5.33% (inactive).
Turning to `O=C(CSc1nnc(-c2cccnc2)o1)OC1CCCCC1`, the viability was 110% in assay [1]; 110% (inactive) in assay [3]; 95.8% (inactive) in assay [4]; 101% (inactive) in assay [5]; 87.9% in assay [6] (setting [9]); 101% in assay [6] (setting [10]). Besides, in assay [2], the Her2 level is 110% (inactive). For the same molecule, in assay [6] (H69AR cells + 2 uM doxorubicin), the differential viability (reversal) is 13.2% (inactive). For the same molecule, the results for the inhibition in assay [7] and in assay [8] were -7.87% (inactive) and 0.48% (inactive), respectively.
For the molecule `CC(C)NC(=O)CSc1nc2ccccc2n1-c1ccccc1`, the viability in assay [1] was 88.5%; in assay [3], 88.5% (inactive); in assay [4], 100% (inactive); in assay [5] it was 84.3% (inactive); in assay [6] (setting [9]), 92.4%; in assay [6] (setting [10]) it was 84.3%. The Her2 level in assay [2] is 101% (inactive). Moreover, the differential viability (reversal) in assay [6] (H69AR cells + 2 uM doxorubicin) was -8.05% (inactive). For the same molecule, the inhibition in assay [7] is 2.86% (inactive); in assay [8], -4.13% (inactive).
Regarding `Cc1[nH]c(=O)[nH]c(=O)c1S(=O)(=O)N1CCN(c2cccc(Cl)c2)CC1`, the viability was 88% in assay [1]; 88% (inactive) in assay [3]; 82.6% (inactive) in assay [4]; 93.2% (inactive) in assay [5]; 91.6% in assay [6] (setting [9]); 93.2% in assay [6] (setting [10]). For the same molecule, the Her2 level in assay [2] is 112% (inactive). Also, the differential viability (reversal) in assay [6] (H69AR cells + 2 uM doxorubicin) is 1.64% (inactive). For the same molecule, the inhibition in assay [7] is 3.95% (inactive); in assay [8], -9.35% (inactive).
In the case of `O=C(CN1C(=O)c2cccc3cccc1c23)NCC1CCCO1` (stereo not given), the viability in assay [1] is 104%; in assay [3], 104% (inactive); in assay [4] it was 98.8% (inactive); in assay [5] it was 96.5% (inactive); in assay [6] (setting [9]), 94.7%; in assay [6] (setting [10]), 96.5%. Besides, in assay [2], the Her2 level is 116% (inactive). Moreover, the differential viability (reversal) in assay [6] (H69AR cells + 2 uM doxorubicin) is 1.85% (inactive). Moreover, the figures for the inhibition in assay [7] and in assay [8] were 1.05% (inactive) and 1.97% (inactive), respectively.
For `COc1ccccc1OCCOc1ccccc1/C=N/n1cnnc1`, the viability is 81.5% in assay [1]; 81.5% (inactive) in assay [3]; 96.4% (inactive) in assay [4]; 70.9% (inactive) in assay [5]; 93.5% in assay [6] (setting [9]); 70.9% in assay [6] (setting [10]). For the same molecule, in assay [2], the Her2 level was 104% (inactive). Also, the differential viability (reversal) in assay [6] (H69AR cells + 2 uM doxorubicin) was -22.5% (inactive). Moreover, the inhibition was 1.28% (inactive) in assay [7] and -5% (inactive) in assay [8].
As to `COc1ccc(CCNC(=O)c2cc(-c3cc(C)c(C)cc3O)n[nH]2)cc1OC`, the viability in assay [1] is 93.5%; in assay [3] it was 93.5% (inactive); in assay [4], 86.6% (inactive); in assay [5], 77% (inactive); in assay [6] (setting [9]), 75.5%; in assay [6] (setting [10]), 77%. For the same molecule, the Her2 level in assay [2] was 87.5% (inactive). The differential viability (reversal) in assay [6] (H69AR cells + 2 uM doxorubicin) was 1.53% (inactive). Besides, the inhibition is -3.82% (inactive) in assay [7] and -4% (inactive) in assay [8].
Turning to `O=C(Cc1c(O)c2ccccc2[nH]c1=O)NCc1ccc(F)cc1`, the viability was 121% in assay [1]; 121% (inactive) in assay [3]; 90.5% (inactive) in assay [4]; 91.3% (inactive) in assay [5]; 88.5% in assay [6] (setting [9]); 91.3% in assay [6] (setting [10]). Further, in assay [2], the Her2 level is 87.5% (inactive). Besides, the differential viability (reversal) in assay [6] (H69AR cells + 2 uM doxorubicin) was 2.8% (inactive). The results for the inhibition in assay [7] and in assay [8] were -4.87% (inactive) and 10% (inactive), respectively.
As to `OCCn1c(-c2ccc3c(c2)OCO3)csc1=Nc1ccccc1`, the viability was 97% in assay [1]; 97% (inactive) in assay [3]; 51.4% (inactive) in assay [4]; 88.7% (inactive) in assay [5]; 91.2% in assay [6] (setting [9]); 88.7% in assay [6] (setting [10]). In addition, in assay [2], the Her2 level is 71.5% (inactive). Also, the differential viability (reversal) in assay [6] (H69AR cells + 2 uM doxorubicin) was -2.46% (inactive). Besides, the inhibition in assay [7] is -4.4% (inactive); in assay [8] it was 5.9% (inactive).
As to `C=CCn1c(SCC(=O)NC2CCCCC2)nnc1-c1sc(N)nc1C`, the viability in assay [1] is 99.5%; in assay [3], 99.5% (inactive); in assay [4], 110% (inactive); in assay [5] it was 95.8% (inactive); in assay [6] (setting [9]), 94.9%; in assay [6] (setting [10]), 95.8%. Also, in assay [2], the Her2 level is 102% (inactive). Also, in assay [6] (H69AR cells + 2 uM doxorubicin), the differential viability (reversal) was 0.86% (inactive). The inhibition is -2.8% (inactive) in assay [7] and -1.45% (inactive) in assay [8].
